A selection: hits, their analogues and other compounds. The true share with any hit is near 2.3%.
EBV gp42 inh: EBV gp42 inhibition; Q1HVG2; Fluorescence polarization binding assay, mP read-out; inhibition, % (tested at 21.74 µM); hit rate 0.42% among 220,000; in the data active = inhibition above about 50%
Target sequence (Q1HVG2 whole entry, looked up): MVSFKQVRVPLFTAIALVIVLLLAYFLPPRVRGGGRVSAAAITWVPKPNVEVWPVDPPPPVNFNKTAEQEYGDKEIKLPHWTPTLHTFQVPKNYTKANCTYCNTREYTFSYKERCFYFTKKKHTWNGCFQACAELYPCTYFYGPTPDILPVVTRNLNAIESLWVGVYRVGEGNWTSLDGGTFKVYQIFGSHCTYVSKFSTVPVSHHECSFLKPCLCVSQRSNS
EBNA-1 inhibitor: blocks EBNA-1 binding to DNA | EBNA-1 DNA binding, fluorescence polarization | inhibition, % at 14.8 µM | hit rate 0.34% among 300,000; in the data active = inhibition above about 28%
GPR7 antagonist: blocks human GPR7 receptor signaling | P48145 | GPR7-expressing cells, fluorescence antagonist assay | inhibition, % at 4.4 µM | hit rate 1.1% among 290,000 | AID 1861; in the data active = inhibition above about 16%, passing the limit was not always enough;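 note: cells stimulated with the agonist NPW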
HCV NS3 hel inh: inhibitors of Hepatitis C virus NS3 helicase; AID 1800; NS3 helicase DNA unwinding, Cy5 molecular beacon fluorescence; inhibition, % at 10.9 µM; hit rate 0.56% among 290,000;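 active = inhibition above the mean of all tested compounds plus 3 SD, set per campaign, cut at about 35% in these data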
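Assay system – hepatitis C virus NS3 helicase domain fragment enzyme · Buffer or medium – MOPS pH 6.5, MgCl2, DTT, Tween20, BSA · Reagent – Cy5/quencher beacon DNA duplex and ATP to start · Compound – single 10.9 µM dose · Timing – 1 h at 25 °C · Technique – Cy5 beacon fluorescence read at start and 1 h · Measure – % inhibition of unwinding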
HCV core dimer: blocks dimerization of HCV core protein; TR-FRET GST/Flag-core106 dimerization, 1536-well; inhibition, % at 5 µM; hit rate 0.33% among 300,000; AID 1899;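 active = inhibition above the mean of all tested compounds plus 3 SD, set per screening campaign, cut at about 45% in these data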
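System: GST/Flag-tagged HCV core106 proteins. Incubation: compound-protein-antibody incubation 4 h at 22.5 °C. Technique: HTRF with 340 nm excitation, 617/671 nm emission. Medium: KF-containing HEPES buffer, pH 7.45, DTT, CHAPS, BSA. Read-out: inhibition (%) from 671 over 617 nm ratio. Also added: Eu(K)-anti-GST 90 ng/mL plus XL665-anti-Flag 1 µg/mL.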
ZTA counter: blocks Epstein-Barr virus ZTA, an EBNA-1 counter-screen; ZTA-DNA binding, fluorescence polarization; inhibition, % at 11 µM; hit rate 0.15% among 320,000; in the data active = inhibition above about 33%
Target sequence (P03206 whole entry, looked up): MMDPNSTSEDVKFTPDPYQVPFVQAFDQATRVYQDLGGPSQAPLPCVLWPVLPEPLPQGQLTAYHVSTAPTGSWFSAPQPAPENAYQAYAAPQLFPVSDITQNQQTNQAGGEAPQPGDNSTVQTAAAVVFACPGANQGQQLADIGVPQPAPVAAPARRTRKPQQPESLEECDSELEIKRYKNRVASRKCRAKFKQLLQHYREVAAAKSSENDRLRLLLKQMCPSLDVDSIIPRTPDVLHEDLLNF
EBNA-1 confirm: EBNA-1 (EBV) inhibition, confirmation; shares compounds with EBNA-1 inhibitor; Recombinant EBNA-1 DBD, Cy5-DNA fluorescence polarization; inhibition, % at 14.8 µM; hit rate 35% among 830; AID 2292;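 active = mean inhibition across replicates above a set limit taken from the earlier primary screen, cut at about 28% in these data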
ZTA counter trip: ZTA (EBV) inhibition, triplicate counter-screen. inhibition, % at 11.1 µM. 830 tested, under 10 active. shares compounds with EBNA-1 inhibitor. Zta-ZRE DNA binding, Cy5 fluorescence polarization;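 active = mean inhibition over triplicates above a set limit taken from the primary EBNA-1 screen, cut at about 37% in these data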;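 note: purified full length Zta protein with Cy5 labeled ZRE DNA probe; inhibitors lower polarization by freeing the labeled DNA probe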
Hits are given with their value; – = inactive; · = no result shown.

SMILES	EBV gp42 inh	EBNA-1 inhibitor	GPR7 antagonist	HCV NS3 hel inh	HCV core dimer	ZTA counter	EBNA-1 confirm	ZTA counter trip
COc1ccc(Nc2nc(N(C)c3ccccc3)nc(N)c2[N+](=O)[O-])cc1	·	34.1	–	–	–	–	40.3	–
CCOC(=O)CN1N=C(c2ccc(Cl)s2)CSC1=O	–	–	–	–	–	–	·	·
COc1ccc(CC(=O)NNC(=O)COc2ccc(Cl)cc2C)cc1S(=O)(=O)N1CCOCC1	·	·	·	·	·	–	·	·
O=C(CCN1C(=O)/C(=C/c2cccs2)SC1=S)NC1=NCCS1	–	33.6	–	–	–	–	–	–
CCOC(=O)Cc1cc(=O)[nH]c(/N=C(\N)Nc2ccc(C)cc2C)n1	–	47.0	–	–	–	–	–	–
COc1ccc2oc(C(=O)OCC(=O)Nc3ccc(NC(C)=O)cc3)c(C)c2c1	·	120	·	·	–	–	167	–
CCOC(=O)CC(NC(=O)C1c2ccccc2Oc2ccccc21)c1ccccc1Cl (centres undefined)	–	102	–	–	–	–	–	–
CC1(C)CC(=O)C2=C(C1)N(c1ccccc1)C(N)=C(C#N)C2c1cccnc1 (centres undefined)	–	–	–	–	–	–	·	·
N#Cc1c2c(c(Nc3ccc(O)cc3)n3c1nc1ccccc13)CCC2	–	39.2	–	–	–	–	–	–
O=C(N/N=C/c1ccc(F)cc1)c1cc(-c2ccc3c(c2)OCO3)n[nH]1	–	32.1	–	–	–	–	–	–
CCN(CC)S(=O)(=O)c1ccc(C(=O)Nc2nnc(NC(=S)Nc3ccccc3)s2)cc1	–	38.5	–	–	–	–	75.3	–
C(=N\n1c2ccccc2c2ccccc21)/c1ccccc1	–	–	–	–	–	–	·	·
O=S(=O)(Nc1nc2ccccc2nc1N1CCN(c2ccccc2F)CC1)c1ccc(Cl)cc1	–	–	–	–	–	–	·	·
COc1ccc(CNC(=O)COC(=O)c2nc3nc(C)cc(C)n3n2)cc1	·	·	·	·	·	–	·	·
Cc1cc(O)c(C(C)C)cc1N=Nc1ccccc1C(=O)O	–	–	–	–	–	–	·	·
COc1ccc2oc(C(=O)OCC(=O)Nc3cc(S(=O)(=O)N4CCOCC4)ccc3C)c(C)c2c1	·	62	·	·	–	–	107	–
CCN(Cc1ccc2c(c1)OCO2)C(=O)CSc1nc(C)nc2sc(C)c(C)c12	·	·	·	·	·	–	·	·
COC(=O)Cn1c2ccc(OC)cc2c2nc3ccccc3nc21	–	–	–	–	–	–	·	·
CCOc1ccccc1N(CC(=O)Nc1ccc(OC)cc1)S(=O)(=O)c1ccccc1	·	28	–	–	–	–	–	–
C#CCOCCOCCOCCNc1nc(N2CCN(C(=O)[C@H](CCCCN)n3cc(C(N)COC(=O)C(F)(F)F)nn3)CC2)nc(N2CCN(C(=O)[C@H](CCCCN)n3cc(C(N)CC(C)C)nn3)CC2)n1 (some centres undefined)	–	·	·	·	·	·	·	·
Cc1cc(NC(=O)CSc2nnc(-c3c[nH]c4ccccc34)n2C)no1	–	–	–	–	–	–	·	·
CCNC(=S)N/N=C/c1c(C)nn(-c2cccc(Cl)c2)c1Cl	–	57.2	–	–	–	–	48.3	–
O=C(NC1CCSc2ccccc21)c1cccc(OC(F)F)c1 (centres undefined)	·	–	–	–	–	–	·	·
NS(=O)(=O)c1ccc(NC(=O)c2ccc(S(=O)(=O)N3CCc4ccccc43)cc2)cc1	–	94	–	–	58	–	–	–
CCOc1ccc(/C=N/NC(=O)c2cccc3ccccc23)c(OCC)c1	·	·	–	–	·	·	·	·
CC(=O)Nc1ccc(NC(=O)C(C)OC(=O)c2oc3ccccc3c2C)cc1 (centres undefined)	·	80	·	·	–	–	118	–
COc1ccc(OC)c(NC(=O)COC(=O)/C=C/c2ccc(Cl)cc2)c1	–	41.8	–	–	–	–	–	–
CSc1nc2sc3c(c2c(=O)[nH]1)CCCC3	–	–	–	–	–	–	·	·
Cc1ccccc1N(C(=O)c1snc(C(N)=O)c1N)C(C(=O)NCC1CCCO1)c1ccc(N(C)C)cc1 (centres undefined)	·	28	–	–	–	–	123	–

Screening results (PubChem BioAssay)
